Article PMC9850772 (ACS Omega, 2023)

Key:
[1] = tested on: A431 tumor-bearing xenograft mice; experiment: PET/CT imaging, time-activity curves in A431 tumor-bearing xenograft mice; type: in vivo; settings: TACs
Outline: (§1)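 Dynamic PET over 90 min p.i., then CT at 45 kVp and 0.4 mA. […] Images reconstructed by 2D-MLEM (12 iterations, 0.5 mm voxels) with scatter and decay correction. Frames 10 × 1, 10 × 2, 6 × 5 and 3 × 10 min. Volumes of interest drawn on heart, kidneys, tumour and muscle; SUV per frame gave time-activity curves.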

[2] = as above; type: in vivo; settings: female, BALB/c-AnN-Foxn-1^nu/nu-Rj (nude), mouse, iv, TAC
Outline: as §1

[3] = Stability toward peptidase degradation in human serum; type: in vitro ADME
Outline: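 68Ga-labelled test compound (10–30 MBq, pH 7.4) was added to pooled human serum and kept at 37 °C. Aliquots were taken at 0, 15, 30, 45, 60 and 90 min and mixed with an equal volume of ice-cold ethanol. They were held on ice for 5 min and centrifuged. Supernatant and pellet activity were counted, and the supernatant was run on radio-HPLC. Three runs per radioligand.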

logD = type: physicochemical; settings: pH 7.4
Outline: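 68Ga-labelled test compound (0.5–2 MBq) was partitioned between 1-octanol and 0.05 M phosphate buffer, pH 7.4. Tubes were shaken for 5 min and centrifuged at 13,000 rpm for 2 min. Aliquots of each phase were γ-counted. Three experiments, each in triplicate.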

[4] = tested on: A431 tumor-bearing xenograft mice; experiment: Ex vivo biodistribution in A431 tumor-bearing xenograft mice
[5] = as above; settings: mouse, intravenous, 5 MBq

SMILES	time at which accumulation in tumor, muscle and heart reached the plateau phase [1] [min p.i.]	SUV ([2]; muscle, SUVmuscle, under EGFR blockade (hEGF)) [SUV]	SUV ([2]; muscle, SUVmuscle, without blocking) [SUV]	SUV ([2]; tumor, SUVtumor, under EGFR blockade (hEGF)) [SUV]	half-life [3] [h]	logD (logD)	uptake into liver and lungs under EGFR blocking ([4]; co-application of hEGF)	tumor uptake under EGFR blocking ([4]; co-application of hEGF, 2 h p.i.)	decrease of absolute tumor uptake ([4]; integrin blockade with excess of c(RGDyK), 120 min p.i.) [%]	tissue uptake at 2 h ([5]; blood) [%ID/g]	tissue uptake at 2 h ([5]; kidney) [%ID/g]	tissue uptake at 2 h ([5]; tumor) [%ID/g]
CC[C@H](C)[C@H](NC(=O)[C@@H](NC(=O)[C@H](CC(N)=O)NC(=O)[C@H](CCC(N)=O)NC(=O)[C@@H]1CCCN1C(=O)[C@@H](NC(=O)[C@H](Cc1ccc(O)cc1)NC(=O)CNC(=O)[C@H](Cc1ccc(O)cc1)NC(=O)[C@H](Cc1c[nH]c2ccccc12)NC(=O)[C@H](Cc1c[nH]cn1)NC(=O)[C@H](Cc1ccc(O)cc1)NC(=O)CCOCCOCCOCCOCCC(=O)NCCCN(CCCNC(=O)CCOCCOCCOCCOCCC(=O)NCCCC[C@@H]1NC(=O)[C@@H](Cc2ccc(O)cc2)NC(=O)[C@H](CC(=O)O)NC(=O)CNC(=O)[C@H](CCCNC(=N)N)NC1=O)CC(=O)NCCOCCOCCOCCOCCC(=O)N[C@@H](CCCCNC(=O)CC[C@H](C(=O)O)N1CCN(CC(=O)O)CCN(CC(=O)O)CC1)C(N)=O)[C@@H](C)O)C(C)C)C(=O)O [[^68Ga]Ga-1, metal not drawn]	15	0.18 ± 0.16	0.27 ± 0.16	0.45 ± 0.44	4.53	-3.07	not reduced	did not decrease	87	4.49 ± 2.17	88 ± 28.5	2.79 ± 1.66
CC[C@H](C)[C@H](NC(=O)[C@@H](NC(=O)[C@H](CC(N)=O)NC(=O)[C@H](CCC(N)=O)NC(=O)[C@@H]1CCCN1C(=O)[C@@H](NC(=O)[C@H](Cc1ccc(O)cc1)NC(=O)CNC(=O)[C@H](Cc1ccc(O)cc1)NC(=O)[C@H](Cc1c[nH]c2ccccc12)NC(=O)[C@H](Cc1c[nH]cn1)NC(=O)[C@H](Cc1ccc(O)cc1)NC(=O)CCOCCOCCOCCOCCOCCOCCC(=O)NCCCN(CCCNC(=O)CCOCCOCCOCCOCCOCCOCCC(=O)NCCCC[C@@H]1NC(=O)[C@@H](Cc2ccccc2)NC(=O)[C@H](CC(=O)O)NC(=O)CNC(=O)[C@H](CCCNC(=N)N)NC1=O)CC(=O)NCCOCCOCCOCCOCCC(=O)N[C@@H](CCCCNC(=O)CC[C@H](C(=O)O)N1CCN(CC(=O)O)CCN(CC(=O)O)CC1)C(N)=O)[C@@H](C)O)C(C)C)C(=O)O [[^68Ga]Ga-2, metal not drawn]					3.95	-3.44						
